Results as given in publication PMC8378419 (ACS chemical neuroscience, 2019).

What was measured:
hD3 [1] = target: T1, hD3 (Homo sapiens, UniProt P35462); experiment: radioligand competition, [3H]N-methylspiperone; format: binding; conditions: Cheng-Prusoff
Method in brief: (§1)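 Radioligand displacement used [3H]N-methylspiperone at human D3 or D4 receptors stably expressed in HEK293 cells. Samples were run in triplicate. IC50 values were converted to Ki with the Cheng–Prusoff equation and given as pKi (−logKi).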

hD4 = target: T2, hD4 (Homo sapiens, UniProt P21917); experiment: radioligand competition, [3H]N-methylspiperone; format: binding; conditions: Cheng-Prusoff
T2 sequence (P21917 1-419): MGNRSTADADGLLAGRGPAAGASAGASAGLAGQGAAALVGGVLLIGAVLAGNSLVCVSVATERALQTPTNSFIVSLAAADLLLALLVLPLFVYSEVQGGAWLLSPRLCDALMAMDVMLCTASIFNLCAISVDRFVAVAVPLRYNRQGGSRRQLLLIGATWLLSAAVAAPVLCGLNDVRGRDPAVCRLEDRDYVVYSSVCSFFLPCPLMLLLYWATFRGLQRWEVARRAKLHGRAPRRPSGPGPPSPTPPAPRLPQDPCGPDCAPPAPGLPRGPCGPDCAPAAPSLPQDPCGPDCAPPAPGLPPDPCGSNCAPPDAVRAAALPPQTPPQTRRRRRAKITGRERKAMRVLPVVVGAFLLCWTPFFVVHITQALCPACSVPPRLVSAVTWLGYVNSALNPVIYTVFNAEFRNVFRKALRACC
Method in brief: as §1

α1a-AR = target: T3, α1a-AR (Homo sapiens, UniProt P35348); experiment: radioligand competition, [3H]prazosin; format: binding; conditions: Cheng-Prusoff
T3 sequence (P35348 1-466): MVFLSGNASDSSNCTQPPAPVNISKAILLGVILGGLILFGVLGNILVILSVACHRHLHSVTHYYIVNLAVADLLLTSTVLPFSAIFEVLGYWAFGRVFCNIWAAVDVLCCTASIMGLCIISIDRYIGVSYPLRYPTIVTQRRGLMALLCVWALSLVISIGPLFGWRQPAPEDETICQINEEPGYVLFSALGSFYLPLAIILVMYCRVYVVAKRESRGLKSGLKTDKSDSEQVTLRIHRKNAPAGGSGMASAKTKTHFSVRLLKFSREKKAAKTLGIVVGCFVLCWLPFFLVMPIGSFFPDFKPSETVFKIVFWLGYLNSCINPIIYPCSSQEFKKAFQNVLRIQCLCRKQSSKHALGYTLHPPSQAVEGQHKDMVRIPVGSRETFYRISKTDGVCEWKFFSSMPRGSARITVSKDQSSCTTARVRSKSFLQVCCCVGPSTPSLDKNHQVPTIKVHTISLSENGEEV
Method in brief: (§2)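 Binding was measured with [3H]prazosin on cloned human α1-adrenoceptor subtypes expressed in CHO cells. Each experiment was run in triplicate.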

α1b-AR = target: T4, α1b-AR (Homo sapiens, UniProt P35368); experiment: radioligand competition, [3H]prazosin; format: binding; conditions: Cheng-Prusoff
T4 sequence (P35368 1-520): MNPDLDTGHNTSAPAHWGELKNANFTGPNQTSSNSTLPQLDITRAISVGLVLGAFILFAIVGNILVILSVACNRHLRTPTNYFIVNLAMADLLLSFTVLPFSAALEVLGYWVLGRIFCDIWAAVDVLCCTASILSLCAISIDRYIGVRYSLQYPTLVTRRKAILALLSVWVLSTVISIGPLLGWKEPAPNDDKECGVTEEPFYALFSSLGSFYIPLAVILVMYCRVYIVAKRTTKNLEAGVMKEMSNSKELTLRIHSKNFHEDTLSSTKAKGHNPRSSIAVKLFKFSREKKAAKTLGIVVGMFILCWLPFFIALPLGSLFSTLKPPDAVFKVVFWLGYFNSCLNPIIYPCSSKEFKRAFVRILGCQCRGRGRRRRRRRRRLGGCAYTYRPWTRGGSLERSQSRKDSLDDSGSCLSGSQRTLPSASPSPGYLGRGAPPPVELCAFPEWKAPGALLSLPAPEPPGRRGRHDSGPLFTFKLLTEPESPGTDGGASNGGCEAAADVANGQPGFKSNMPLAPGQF
Method in brief: as §2

α1d-AR = target: T5, α1d-AR (Homo sapiens, UniProt P25100); experiment: radioligand competition, [3H]prazosin; format: binding; conditions: Cheng-Prusoff
T5 sequence (P25100 1-572): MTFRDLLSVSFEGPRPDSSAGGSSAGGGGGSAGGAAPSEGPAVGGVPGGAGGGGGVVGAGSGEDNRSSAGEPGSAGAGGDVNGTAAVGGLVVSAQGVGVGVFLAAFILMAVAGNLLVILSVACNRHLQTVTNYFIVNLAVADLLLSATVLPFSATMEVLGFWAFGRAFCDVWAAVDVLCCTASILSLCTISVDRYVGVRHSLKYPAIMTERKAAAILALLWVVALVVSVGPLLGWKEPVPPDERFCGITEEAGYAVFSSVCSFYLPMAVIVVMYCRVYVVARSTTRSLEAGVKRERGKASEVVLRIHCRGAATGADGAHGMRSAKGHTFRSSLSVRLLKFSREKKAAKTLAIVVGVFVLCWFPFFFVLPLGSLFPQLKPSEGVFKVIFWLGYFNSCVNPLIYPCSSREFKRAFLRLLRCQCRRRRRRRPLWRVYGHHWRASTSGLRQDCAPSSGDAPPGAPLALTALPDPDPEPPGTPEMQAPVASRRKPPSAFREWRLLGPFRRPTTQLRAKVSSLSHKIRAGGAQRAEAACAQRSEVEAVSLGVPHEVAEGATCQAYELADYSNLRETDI
Method in brief: as §2

5-HT1A [2] = target: T6, 5-HT1A (Homo sapiens, UniProt P08908); experiment: radioligand competition, [3H]8-OH-DPAT; format: binding; conditions: Cheng-Prusoff
T6 sequence (P08908 1-422): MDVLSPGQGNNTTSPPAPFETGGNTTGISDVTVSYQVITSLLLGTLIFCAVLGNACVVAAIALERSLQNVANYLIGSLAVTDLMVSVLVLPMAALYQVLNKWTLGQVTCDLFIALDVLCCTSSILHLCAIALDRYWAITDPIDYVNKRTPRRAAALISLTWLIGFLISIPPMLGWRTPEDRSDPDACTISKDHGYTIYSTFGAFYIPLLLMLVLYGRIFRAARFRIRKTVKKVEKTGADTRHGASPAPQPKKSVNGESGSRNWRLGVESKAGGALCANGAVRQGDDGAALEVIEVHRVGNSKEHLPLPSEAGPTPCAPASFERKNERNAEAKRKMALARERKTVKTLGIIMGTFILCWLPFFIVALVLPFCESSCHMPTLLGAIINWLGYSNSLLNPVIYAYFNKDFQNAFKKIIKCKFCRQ
Method in brief: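 Human cloned 5-HT1A receptors expressed in HeLa cells were labelled with [3H]8-OH-DPAT and displaced by the test compound. Each experiment was run in triplicate.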

5-HT1A [3] = target: T6, 5-HT1A; experiment: […]GTPγS binding; format: biochemical; conditions: agonist
hD3 [4] = target: T1, hD3; experiment: mitogenesis assay; format: cell-based; conditions: full agonist
D1 = D1 (Homo sapiens, UniProt P21728); experiment: cAMP assay; format: cell-based; conditions: antagonist
Sequence of D1 (P21728 whole entry): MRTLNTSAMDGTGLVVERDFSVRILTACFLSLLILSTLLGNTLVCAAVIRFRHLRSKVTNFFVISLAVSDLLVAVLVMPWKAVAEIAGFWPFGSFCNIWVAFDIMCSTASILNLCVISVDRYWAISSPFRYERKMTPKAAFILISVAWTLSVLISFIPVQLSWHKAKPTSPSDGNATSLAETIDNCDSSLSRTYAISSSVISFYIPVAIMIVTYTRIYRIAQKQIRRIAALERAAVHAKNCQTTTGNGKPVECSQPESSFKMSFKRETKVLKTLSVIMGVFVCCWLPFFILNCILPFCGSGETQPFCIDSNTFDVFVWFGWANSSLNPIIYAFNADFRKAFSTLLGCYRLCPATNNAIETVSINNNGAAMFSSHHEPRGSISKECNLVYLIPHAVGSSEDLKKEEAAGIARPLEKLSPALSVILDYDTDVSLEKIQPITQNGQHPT

T1 sequence (P35462 whole entry): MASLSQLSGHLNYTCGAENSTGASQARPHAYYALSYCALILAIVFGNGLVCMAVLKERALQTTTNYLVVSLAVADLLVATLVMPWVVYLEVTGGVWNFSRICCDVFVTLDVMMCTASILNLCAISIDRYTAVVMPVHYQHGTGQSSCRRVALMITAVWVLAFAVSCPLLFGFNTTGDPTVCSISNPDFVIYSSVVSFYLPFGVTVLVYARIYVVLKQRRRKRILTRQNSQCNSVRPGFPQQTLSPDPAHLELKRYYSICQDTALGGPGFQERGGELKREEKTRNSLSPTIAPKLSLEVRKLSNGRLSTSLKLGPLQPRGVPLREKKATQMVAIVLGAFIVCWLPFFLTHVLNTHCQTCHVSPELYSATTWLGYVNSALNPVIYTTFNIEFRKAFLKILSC

Structure (SMILES) | pKi, human cloned receptor / D3 (hD3 [1]) | pKi, human cloned receptor / D4 (hD4) | pKi, human cloned receptor / α1 ^a (α1a-AR) | pKi, human cloned receptor / D2 (α1b-AR) | pKi, human cloned receptor / α1 ^d (α1d-AR) | pKi, human cloned receptor / 5-HT1A (5-HT1A [2]) | Functional profile of 8 / pEC50 (pIC50) (5-HT1A [3]) | Functional profile of 8 / pEC50 (pIC50) (hD3 [4]) | pKi, human cloned receptor / α1 ^a (α1b-AR) | Functional profile of 8 / pEC50 (pIC50) (D1) | pKi, human cloned receptor / D3 (α1a-AR) | pKi, human cloned receptor / D3 (α1b-AR) | pKi, human cloned receptor / D3 (α1d-AR)
COc1cccc(OC)c1OCCNCC1COCC(c2ccccc2)(c2ccccc2)O1 (centres unmarked) [compound 2, 2] | 6.34 | 5.77 |  |  |  |  |  |  |  |  |  |  | 
c1ccc(OCCNCC2COCC(c3ccccc3)(c3ccccc3)O2)cc1 (centres unmarked) [compound 4, N-((6,6-diphenyl-1,4-dioxan-2-yl)methyl)-2-phenoxyethan-1-amine] | 7.92 |  |  |  |  |  |  |  |  |  |  |  | 
COc1cccc(OCCNCC2COCC(c3ccccc3)(c3ccccc3)O2)c1 (centres unmarked) [compound 7, N-((6,6-Diphenyl-1,4-dioxan-2-yl)methyl)-2-(3-methoxyphenoxy)ethanamine] | 7.37 | 6.45 | 6.41 | < 6 | 6.98 | 8.91 |  |  |  |  |  |  | 
Oc1cccc(OCCNCC2COCC(c3ccccc3)(c3ccccc3)O2)c1 (centres unmarked) [compound 8, 3-(2-(((6,6-Diphenyl-1,4-dioxan-2-yl)methyl)amino)ethoxy)phenol] |  |  | < 6 |  | 6.56 |  | 8.28 ± 0.15 | 8.99 ± 0.09 | < 6 | 5.49 ± 0.10 |  |  | 
COc1ccc(OCCNCC2COCC(c3ccccc3)(c3ccccc3)O2)cc1 (centres unmarked) [compound 9, N-((6,6-Diphenyl-1,4-dioxan-2-yl)methyl)-2-(4-methoxyphenoxy)ethanamine] | 6.41 | 6.45 |  |  |  | 7.17 |  |  |  |  | < 6 | < 6 | < 6
Oc1ccc(OCCNCC2COCC(c3ccccc3)(c3ccccc3)O2)cc1 (centres unmarked) [compound 10, 10] | 7.37 | 6.49 | 6.56 | < 6 | 7.01 | 7.59 |  |  |  |  |  |  | 
COc1cccc(OCCNCC2COCC(c3ccccc3)(c3ccccc3)O2)c1OC (centres unmarked) [compound 11, 2-(2,3-Dimethoxyphenoxy)-N-((6,6-diphenyl-1,4-dioxan-2-yl)methyl)ethanamine] | 6.79 | 6.87 |  |  |  |  |  |  |  |  |  |  | 
COc1ccc(OCCNCC2COCC(c3ccccc3)(c3ccccc3)O2)cc1OC (centres unmarked) [compound 12, 2-(3,4-Dimethoxyphenoxy)-N-((6,6-diphenyl-1,4-dioxan-2-yl)methyl)ethanamine] | 6.10 | 5.84 |  |  |  | 7.71 |  |  |  |  | < 6 | < 6 | < 6
c1ccc(C2(c3ccccc3)COCC(CNCCOc3ccc4c(c3)OCO4)O2)cc1 (centres unmarked) [compound 13, 2-(Benzo[d][1,3]dioxol-5-yloxy)-N-((6,6-diphenyl-1,4-dioxan-2-yl)methyl)ethanamine] | 6.99 | 6.79 | 6.32 | < 6 | 6.81 | 8.04 |  |  |  |  |  |  | 
